Assay results: ChEMBL document CHEMBL4033790, “Design and Synthesis of Novel Deuterated Ligands Functionally Selective for the γ-Aminobutyric Acid Type A Receptor (GABAAR) α6 Subtype with Improved Metabolic Stability and Enhanced Bioavailability” (J Med Chem, 2018)
≈ marks a conversion by molar mass, not a printed value. Calls of active or inactive are those of the source. The calls are words filed in the database; no cut-off is given here.

Assays:
Liver [1] = assay: Half life in human liver microsomes at 10 uM by LC-MS/MS analysis; assay type: ADME, microsome
In short: (§1)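 Compound at 10 μM final was preincubated 5 min at 37 °C with NADPH regenerating system in phosphate buffer, pH 7.4. Human or mouse liver microsomes (0.5 mg/mL protein) were added to start the reaction. Samples were taken at 0 (no microsomes) and 10–60 min and measured by LC-MS/MS against an internal standard. Half-life = 0.693/k, with k the slope of ln peak-area ratio versus time. Three experiments, each in duplicate.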

[2] = Metabolic stability in human liver microsomes assessed as parent compound remaining at 10 uM after 60 mins by LC-MS analysis; assay type: ADME, microsome; conditions: read-out: Stability
In short: (§2)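 The 60 min samples of the microsomal incubation (10 μM compound, human or mouse liver microsomes at 0.5 mg/mL, NADPH regenerating system, 37 °C) were analysed by LC-MS. Detection used SIM mode with dual ESI/APCI ionization, calibrated to the retention times and masses of the parent and its O-demethylated metabolites. Peak intensities were measured.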

Liver [3] = assay: Half life in mouse liver microsomes at 10 uM by LC-MS/MS analysis; assay type: ADME, microsome; in short: as §1
[4] = Metabolic stability in mouse liver microsomes assessed as parent compound remaining at 10 uM after 60 mins by LC-MS analysis; assay type: ADME, microsome; conditions: read-out: Stability; in short: as §2
[5] = Aqueous solubility of the compound in DI water at pH 7 after 2 hrs by LC-MS analysis; assay type: physicochemical; conditions: buffer, pH 7, 2 h
In short: (§3)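 10 mg compound dissolved in 2 mL DMAC; 10 μL of this added to 2 mL DI water (pH 7, sonicated) or 2 mL 0.01 M aq HCl (pH 2), held 2 h at 37 °C. Filtered through 0.45 micron filter, then quantified by LC-MS in SIM mode against calibration curves of standards in DMAC (n = 5); n=3.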

[6] = Solubility of the compound in 0.01M HCl at pH 2 after 2 hrs by LC-MS analysis; assay type: physicochemical; conditions: buffer, pH 2, 2 h; in short: as §3
Rattus norvegicus = species on record: Rattus norvegicus; assay: Displacement of [3H]-flunitrazepam from rat brain GABA-A receptor benzodiazepine site […] at 10 uM after 60 to 90 mins by scintillation counting; conditions: tested as the 2H-labelled form
[7] = target: Delta-type opioid receptor (Homo sapiens) (UniProt P41143); assay: Displacement of [3H]-DADLE from human recombinant DOR expressed in HEK293 cells at 10 uM after 60 to 90 mins by scintillation counting; assay type: cell-based; conditions: tested as the 2H-labelled form
In short: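 Primary single-concentration radioligand displacement screen run by the NIMH Psychoactive Drug Screening Program across a 46-target panel that includes hERG. The read-out is percent inhibition of specific radioligand binding. Any compound displacing more than 50% of radioligand went on to secondary binding assays to determine Ki.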

Mus musculus = assay: Neurotoxicity in Swiss Webster mouse assessed as induction of motor impairment at 40 mg/kg administered via oral gavage measured after 10 to 60 mins by rotarod method; assay type: toxicity, organism-based; conditions: in vivo
In short: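 Female mice were given a single oral gavage dose of 40 mg/kg, either in 50% PBS/40% propylene glycol/10% DMSO or, for poorly soluble compounds, in 2% polyethylene glycol plus 2.5% hydroxymethyl cellulose. Rotarod performance was tested 10, 30 and 60 min after dosing, with diazepam 5 mg/kg as positive control.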

HEK-293T = assay: Cytotoxicity against HEK293T cells assessed as reduction in cell viability up to 400 uM after 48 hrs by CellTiter-Glo assay; assay type: cell-based; conditions: human
In short: (§4)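 HEK293T and HepG2 cells grown in high-glucose DMEM with non-essential amino acids, 10 mM HEPES, penicillin/streptomycin and 10% heat-inactivated FBS. Cells were harvested with trypsin and plated; compound was pin-transferred 3 h later. Incubation was 48 h, then CellTiter-Glo luminescence was read. Controls were DMSO (negative) and a cytotoxic aminoketone (positive). Quadruplicates, three independent runs, normalized to controls, nonlinear regression.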

HepG2 = assay: Cytotoxicity against human HepG2 cells assessed as reduction in cell viability up to 400 uM after 48 hrs by CellTiter-Glo assay; assay type: cell-based; conditions: hepg2, 48 h; in short: as §4
[8] = Cmax in Wistar rat plasma at 10 mg/kg, ip administered as single dose measured at 5 to 720 mins post dose by HPLC-MS/MS analysis; assay type: ADME, organism-based; parameters: dose 10 mg/kg, route intraperitoneal
In short: (§5)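 Male Wistar rats (250-350 g) given a single 10 mg/kg i.p. dose of a 5 mg/ml suspension in 85% distilled water, 14% propylene glycol, 1% Tween 80. Three rats per time point (5, 20, 60, 180, 720 min). Blood and brain were collected after sacrifice. Drug was recovered by solid phase extraction and quantified by HPLC-MS/MS.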

[9] = Tmax in Wistar rat plasma at 10 mg/kg, ip administered as single dose by HPLC-MS/MS analysis; assay type: ADME, organism-based
In short: (§6)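 Male Wistar rats (250–350 g) received a single i.p. dose of 10 mg/kg as a 5 mg/ml suspension in 85% water, 14% propylene glycol and 1% Tween 80. Three rats per time point were sacrificed at 5, 20, 60, 180 and 720 min for plasma and brain. Samples were cleaned up by solid-phase extraction and quantified by HPLC-MS/MS.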

[10] = AUC (0 to 12 hrs) in Wistar rat plasma at 10 mg/kg, ip administered as single dose by HPLC-MS/MS analysis; assay type: ADME, organism-based; parameters: time < 12 hr, dose 10 mg/kg, route intraperitoneal
[11] = Terminal elimination half-life in Wistar rat plasma at 10 mg/kg, ip administered as single dose by HPLC-MS/MS analysis; assay type: ADME, organism-based; conditions: read-out: beta t1/2 (converted); in short: as §6
[12] = Cmax in Wistar rat brain at 10 mg/kg, ip administered as single dose measured at 5 to 720 mins post dose by HPLC-MS/MS analysis; assay type: ADME, organism-based; parameters: dose 10 mg/kg, route intraperitoneal; in short: as §5
[13] = Tmax in Wistar rat brain at 10 mg/kg, ip administered as single dose by HPLC-MS/MS analysis; assay type: ADME, organism-based; in short: as §6
Brain [14] = assay: AUC (0 to 12 hrs) in Wistar rat brain at 10 mg/kg, ip administered as single dose by HPLC-MS/MS analysis; assay type: ADME, organism-based; parameters: dose 10 mg/kg, time < 12 hr, route intraperitoneal; conditions: in vivo
[15] = Terminal elimination half-life in Wistar rat brain at 10 mg/kg, ip administered as single dose by HPLC-MS/MS analysis; assay type: ADME, organism-based; conditions: read-out: beta t1/2 (converted); in short: as §6
[16] = Ratio of brain AUC (0 to t) to plasma AUC (0 to t), Kp of the compound in Wistar rat at 10 mg/kg, ip administered as single dose by HPLC-MS/MS analysis; assay type: ADME, organism-based
[17] = target: Voltage-gated inwardly rectifying potassium channel KCNH2 (Homo sapiens, UniProt Q12809); assay: Displacement of [3H]-dofetilide from human ERG expressed in HEK cell membranes at >10 uM after 60 to 90 mins by scintillation counting
Brain [18] = assay: Fraction unbound in Wistar rat brain at 10 mg/kg, ip administered as single dose measured at 5 to 720 mins post dose by HPLC-MS/MS analysis; assay type: ADME, organism-based; conditions: in vivo
In short: (§7)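 Free fraction in rat plasma and brain tissue was measured in vitro by rapid equilibrium dialysis. Exposure came from male Wistar rats (250-350 g) given a single 10 mg/kg IP dose, as a 5 mg/ml suspension in 85% water, 14% propylene glycol and 1% Tween 80. Three rats per time point (5–720 min); brain analysed by HPLC-MS/MS after solid-phase extraction.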

Brain [19] = assay: Unbound AUC in Wistar rat brain at 10 mg/kg, ip administered as single dose measured at 5 to 720 mins post dose by HPLC-MS/MS analysis; assay type: ADME, organism-based; conditions: in vivo; in short: as §7

Delta-type opioid receptor (Homo sapiens), sequence (P41143 whole entry): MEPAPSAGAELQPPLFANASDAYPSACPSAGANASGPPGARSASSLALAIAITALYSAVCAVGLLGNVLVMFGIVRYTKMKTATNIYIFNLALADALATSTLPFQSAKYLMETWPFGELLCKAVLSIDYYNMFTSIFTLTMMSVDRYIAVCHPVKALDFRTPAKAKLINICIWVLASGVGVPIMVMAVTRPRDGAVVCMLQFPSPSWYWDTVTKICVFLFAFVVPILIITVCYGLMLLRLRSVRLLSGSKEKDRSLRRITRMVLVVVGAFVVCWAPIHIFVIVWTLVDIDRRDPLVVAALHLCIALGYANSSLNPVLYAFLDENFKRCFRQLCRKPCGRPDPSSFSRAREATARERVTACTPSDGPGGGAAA
Voltage-gated inwardly rectifying potassium channel KCNH2, sequence (Q12809 whole entry): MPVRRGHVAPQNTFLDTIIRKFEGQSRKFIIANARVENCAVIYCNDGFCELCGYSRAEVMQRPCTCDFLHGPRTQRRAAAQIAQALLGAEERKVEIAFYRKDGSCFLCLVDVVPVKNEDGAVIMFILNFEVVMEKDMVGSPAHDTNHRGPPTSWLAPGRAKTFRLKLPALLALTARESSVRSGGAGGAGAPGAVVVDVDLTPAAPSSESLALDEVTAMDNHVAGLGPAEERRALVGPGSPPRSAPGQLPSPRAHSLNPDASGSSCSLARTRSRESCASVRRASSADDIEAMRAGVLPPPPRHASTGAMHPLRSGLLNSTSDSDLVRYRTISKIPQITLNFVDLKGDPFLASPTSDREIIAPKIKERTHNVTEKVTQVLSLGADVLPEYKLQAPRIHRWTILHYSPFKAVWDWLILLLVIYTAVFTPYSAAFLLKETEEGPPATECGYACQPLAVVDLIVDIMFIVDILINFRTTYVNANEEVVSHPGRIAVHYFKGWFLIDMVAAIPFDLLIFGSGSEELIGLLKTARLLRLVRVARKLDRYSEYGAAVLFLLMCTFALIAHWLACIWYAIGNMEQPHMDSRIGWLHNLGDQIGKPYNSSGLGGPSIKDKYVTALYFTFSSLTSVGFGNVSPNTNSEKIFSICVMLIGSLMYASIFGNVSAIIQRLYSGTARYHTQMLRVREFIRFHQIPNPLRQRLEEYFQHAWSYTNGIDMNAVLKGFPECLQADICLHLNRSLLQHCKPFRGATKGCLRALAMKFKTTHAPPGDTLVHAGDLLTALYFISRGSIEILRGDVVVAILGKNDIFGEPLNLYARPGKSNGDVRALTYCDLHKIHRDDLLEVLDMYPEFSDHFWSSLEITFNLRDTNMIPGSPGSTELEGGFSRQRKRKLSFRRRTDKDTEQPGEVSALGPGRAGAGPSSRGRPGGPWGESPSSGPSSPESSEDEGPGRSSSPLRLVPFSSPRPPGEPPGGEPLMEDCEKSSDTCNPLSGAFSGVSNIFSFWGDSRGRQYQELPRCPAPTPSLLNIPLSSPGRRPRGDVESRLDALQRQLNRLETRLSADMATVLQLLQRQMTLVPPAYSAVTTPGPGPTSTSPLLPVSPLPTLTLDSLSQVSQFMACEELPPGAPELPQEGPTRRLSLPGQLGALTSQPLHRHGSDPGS

COc1ccc(-n2nc3c4cc(Cl)ccc4[nH]cc-3c2=O)cc1
t1/2 (Liver [1]): 2.3 h
remaining at 1 h, 10 µM [2]: 72.5%
t1/2 (Liver [3]): 1.9 h
remaining at 1 h, 10 µM [4]: 69.2%
solubility [5]: 6.4 µM (≈ 2.08 µg/mL)
solubility [6]: 8.5 µM (≈ 2.77 µg/mL)
inhibition (Rattus norvegicus): Active
inhibition [7]: Active
Activity (Mus musculus): Non-Toxic

[2H]C([2H])([2H])Oc1ccc(-n2nc3c4ccc(OC([2H])([2H])[2H])cc4[nH]cc-3c2=O)cc1
remaining at 1 h, 10 µM [2]: 91.5%
remaining at 1 h, 10 µM [4]: 93.1%
Activity (HEK-293T): Non-Toxic
Activity (HepG2): Non-Toxic
Activity (Mus musculus): Non-Toxic
Cmax [8]: 3410 ng/mL
Tmax [9]: 0.55 h
AUC(0-t) at 12 h [10]: 16700 ng·h/mL
half-life [11]: 2.64 h
Cmax [12]: 534 ng/g
Tmax [13]: 0.78 h
AUC (Brain [14]): 2747.67 ng·h/g
half-life [15]: 3.52 h
Kp [16]: 0.17
inhibition (INH) [17]: Not Active
Fu (Brain [18]): 0.105
fAUC (Brain [19]): 288.78 ng·h/g
